Experimental data published in ChEMBL document CHEMBL4390637, “Design, synthesis and biological evaluation of novel inhibitors against cyanobacterial pyruvate dehydrogenase multienzyme complex E1” (Bioorg Med Chem, 2019).

Legend:
[1] = tested on: Synechocystis sp. PCC 6803; test: Growth inhibition of Synechocystis sp. PCC6803 incubated for 7 days; type: functional, organism-based
Microcystis aeruginosa = test: Growth inhibition of Microcystis aeruginosa FACHB905 incubated for 7 days; type: functional, organism-based
Outline: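 Cyanobacteria grown in BG11 medium at 28 °C on a 12 h light/12 h dark cycle for 7 days to logarithmic phase. A 1% inoculum was transferred into fresh medium containing compound at different concentrations and cultured 7 days. OD680 was read, then inhibition rate and EC50 were calculated. Values are means, n = 3.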

[2] = tested on: Synechocystis sp. PCC 6803; test: Inhibition of Synechocystis sp. PCC6803 PDHC-E1 expressed in Escherichia coli BL-21 (DE3) at 100 uM using 6-DCIP and pyruvate incubated for 5 mins relative to untreated control
Outline: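 His-tagged Cy-PDHc E1 co-expressed with GroEL/GroES in E. coli BL-21 (DE3), Ni-NTA purified. Mix: 50 mM K3PO4 pH 7.2, 0.375 mM DCIP, 0.1 mg/ml enzyme, 200 µM ThDP, compound 100 μM; preincubated 5 min at 37 °C, reaction started with saturating pyruvate; percent inhibition reported.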

Sus scrofa = organism: Sus scrofa; test: Inhibition of porcine PDHc-E1 at 100 uM using MTT and phenazine methosulfate incubated for 3 mins relative to untreated control
Outline: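 Porcine PDHc E1 activity followed by MTT reduction at 566 nm. Mix: 1.0 mM MgCl2, 0.2 mM ThDP, 0.5 mM MTT, 6.5 mM PMS, 50 mM K3PO4 pH 7.0, 0.75 mg/mL enzyme, compound at 100 μM final; 3 min at 37 °C, then 2 mM sodium pyruvate added to start; percent inhibition reported.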

[3] = Inhibition of Synechocystis sp. PCC6803 PDHC-E1 expressed in Escherichia coli BL-21 (DE3) using 6-DCIP and pyruvate incubated for 5 mins; design: species or system Synechocystis sp. PCC 6803
Outline: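 Recombinant Cy-PDHc E1 (E. coli BL-21 (DE3) with GroEL/GroES chaperones, Ni-NTA purified) assayed by DCIP reduction in 50 mM K3PO4 pH 7.2, 0.375 mM DCIP, 0.1 mg/ml enzyme, 200 µM ThDP plus inhibitor, 5 min at 37 °C before saturating pyruvate; IC50 values as means ± SD, n = 3.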

[4] = Synechocystis sp. PCC 6803, 168 h
[5] = Microcystis aeruginosa, FACHB905, 168 h

Row | Compound | EC50 [1, 4] [nM] | EC50 (Microcystis aeruginosa; [5]) [nM] | inhibition [2] [%] | inhibition (Sus scrofa) [%] | IC50 [3] [nM] | EC50 [1] [nM] | EC50 (Microcystis aeruginosa) [nM]
1 | Cc1ncc(Cn2cc(COC(=O)c3ccc([N+](=O)[O-])cc3)nn2)c(N)n1 | 1640 | 1330 | 95.7 | 13.5 | 3570 |  | 
2 | Cc1ncc(Cn2cc(COc3ccc(F)cc3)nn2)c(N)n1 | > 100000 | > 100000 | 16.2 |  | > 100000 |  | 
3 | Cc1ncc(Cn2nnc(COC(=O)c3ccc([N+](=O)[O-])cc3)c2I)c(N)n1 | 1090 | 950 | 99.2 | 10.4 | 1690 |  | 
4 | Cc1ncc(Cn2cc(COC(=O)c3ccc(F)cc3)nn2)c(N)n1 | 2110 | 1220 | 99.5 | 17.8 | 3880 |  | 
5 | Cc1ncc(Cn2cc(COc3ccc([N+](=O)[O-])cc3)nn2)c(N)n1 | > 100000 | > 100000 | 8.64 |  | > 100000 |  | 
6 | Cc1ccc(C(=O)OCc2cn(Cc3cnc(C)nc3N)nn2)cc1 | 1430 | 1200 | 95.3 |  | 4480 |  | 
7 | Cc1ncc(Cn2cc(COC(=O)c3ccc(Cl)cc3)nn2)c(N)n1 | 2250 | 1110 | 94.2 |  | 3550 |  | 
8 | Cc1ncc(Cn2cc(COC(=O)c3ccccc3Cl)nn2)c(N)n1 | 2440 | 1430 | 97.8 | 7.31 | 3370 |  | 
9 | Cc1ncc(Cn2cc(COc3ccc(Cl)cc3)nn2)c(N)n1 | > 100000 | > 100000 | 29.6 |  | > 100000 |  | 
10 | Cc1ncc(Cn2cc(COC(=O)c3cccc(Cl)c3)nn2)c(N)n1 | 1810 | 1290 | 93.2 | 9.62 | 3730 |  | 
11 | CUPRIC SULFATE |  |  |  |  |  | 1470 | 1770
12 | Cc1ncc(Cn2cc(COc3ccccc3)nn2)c(N)n1 | > 100000 | > 100000 | 19 |  | > 100000 |  | 
13 | Cc1ncc(Cn2nnc(COC(=O)c3ccc(F)cc3)c2I)c(N)n1 | 840 | 780 | 95.4 | 15.3 | 1610 |  | 
14 | Cc1ccc(C(=O)OCc2nnn(Cc3cnc(C)nc3N)c2I)cc1 | 1140 | 850 | 97.1 |  | 1880 |  | 
15 | Cc1ncc(Cn2nnc(COC(=O)c3ccc(Cl)cc3)c2I)c(N)n1 | 900 | 1060 | 95.6 |  | 2350 |  | 
16 | Cc1ncc(Cn2nnc(COC(=O)c3ccccc3)c2I)c(N)n1 | 1440 | 990 | 96.5 | 21 | 1940 |  | 
17 | Cc1ncc(Cn2cc(COC(=O)c3ccccc3)nn2)c(N)n1 | 1660 | 1170 | 95.5 | 15.9 | 3580 |  | 
18 | Cc1ncc(Cn2nnc(COC(=O)c3ccccc3Cl)c2I)c(N)n1 | 1170 | 900 | 98.9 | 9.5 | 1480 |  | 
19 | Cc1ncc(Cn2nnc(COC(=O)c3cccc(Cl)c3)c2I)c(N)n1 | 1160 | 740 | 98.7 | 5.13 | 1790 |  | 
